Holding throughout (format): functional, cell-based
In one experiment the test system is HL-60. In words: Cytotoxicity against human HL60 cells after 72 hrs by MTT assay. The procedure, abridged: (§1)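 RPMI 1640 with penicillin/streptomycin and 10% FBS (20% for HL-60), 37 °C, 5% CO2. Seeding was 40,000 HL-60 (suspension), 50,000 LS180 or 30,000 MCF-7 (monolayer) cells/ml, overnight. Half the medium was replaced with 3-4 compound concentrations in duplicate (DMSO ≤0.5% final), 72 h, then MTT 0.5 mg/ml for 4 h. Read 570 nm minus 655 nm. IC50 versus untreated control by linear regression, mean ± SD.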

Another experiment concerns MCF7. In words: Cytotoxicity against human MCF7 cells after 72 hrs by MTT assay. The procedure, abridged:
as §1

A short description of experiment [1]: Cytotoxicity against human LS180 cells after 72 hrs by MTT assay. The procedure, abridged:
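Seeding was 40,000 HL-60 (suspension), 50,000 LS180 or 30,000 MCF-7 (monolayer) cells/ml, overnight. Half the medium was replaced with 3-4 compound concentrations in duplicate (DMSO ≤0.5% final), 72 h, then MTT 0.5 mg/ml for 4 h. IC50 versus untreated control by linear regression, mean ± SD.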
Background: Tetrazolium assays rely on reduction of a dye to a coloured formazan, in cell work by metabolically active cells.

Where [2] appears, read: Homo sapiens, HL-60, 72 h, read-out: IC50.
Where [3] appears, read: Homo sapiens, HL-60, 72 h, read-out: pIC50 (converted).
Where [4] appears, read: Homo sapiens, MCF7, 72 h, read-out: IC50.
The mark [5] stands for this setting: Homo sapiens, LS180, 72 h, read-out: IC50.

Data on 15 molecules can be found in ChEMBL document CHEMBL3112587, “Cytotoxic activity assessment, QSAR and docking study of novel bis-carboxamide derivatives of 4-pyrones synthesized by Ugi four-component reaction” (Eur J Med Chem, 2013).

Regarding `O=C(NC1CCCCC1)C(c1cc(=O)cc(-c2ccccc2)o1)N(C(=O)c1ccccc1Cl)c1ccccc1` (stereo unspecified), the IC50 in the experiment with HL-60 (setting [2]) is 72 µM; with HL-60 (setting [3]), 72.4 µM; in the experiment on MCF7 (mcf7), “Not Active”; in experiment [1] (ls180), “Not Active”.
`Cc1ccc(N(C(=O)c2ccccc2)C(C(=O)NC(C)(C)C)c2cc(=O)cc(-c3ccccc3)o2)cc1` (stereo unspecified): the IC50 was 33 µM in the experiment on HL-60 (setting [2]), 33.1 µM in the experiment on HL-60 (setting [3]), 54.9 µM in the experiment with MCF7 (setting [4]) and 122 µM in experiment [1] (setting [5]).
Turning to `O=C(NC1CCCCC1)C(c1cc(=O)c(OCc2ccccc2)co1)N(C(=O)c1ccccc1Cl)c1ccc(Cl)cc1` (stereo unspecified), the IC50 was 30.5 µM in the experiment with HL-60 (setting [2]), 30.2 µM with HL-60 (setting [3]), 168 µM in the experiment with MCF7 (setting [4]) and “Not Active” in experiment [1] (ls180).
As for `O=C(NC1CCCCC1)C(c1cc(=O)c(OCc2ccccc2)co1)N(C(=O)c1ccccc1)c1ccc(Cl)cc1` (stereo unspecified), the IC50 in the experiment on HL-60 (setting [2]) was 14.7 µM; with HL-60 (setting [3]) it was 14.8 µM; with MCF7 (mcf7) it was “Not Active”; in experiment [1] (ls180), “Not Active”.
On to `CC(C)(C)NC(=O)C(c1cc(=O)c(OCc2ccccc2)co1)N(C(=O)c1ccccc1)c1ccccc1` (stereo unspecified), for which the IC50 in the experiment with HL-60 (setting [2]) is 57.3 µM; in the experiment with HL-60 (setting [3]), 57.5 µM; in the experiment on MCF7 (setting [4]), 63.1 µM; in experiment [1] (ls180) it was “Not Active”.
As to `Cc1ccc(N(C(=O)c2ccccc2Cl)C(C(=O)NC2CCCCC2)c2cc(=O)cc(-c3ccccc3)o2)cc1` (stereo unspecified), the IC50 in the experiment on HL-60 (setting [2]) was 22.2 µM; in the experiment with HL-60 (setting [3]) it was 22.4 µM; in the experiment with MCF7 (mcf7) it was “Not Active”; in experiment [1] (ls180), “Not Active”.
In the case of `O=C(NC1CCCCC1)C(c1cc(=O)c(OCc2ccccc2)co1)N(C(=O)c1ccccc1Cl)c1ccccc1` (stereo unspecified), the IC50 in the experiment with HL-60 (setting [2]) was 66.2 µM; in the experiment on HL-60 (setting [3]), 66.1 µM; in the experiment on MCF7 (setting [4]), 84.2 µM; in experiment [1] (setting [5]), 97.3 µM.
Regarding `CCCCc1ccc(N(C(=O)c2ccccc2Cl)C(C(=O)NC(C)(C)C)c2cc(=O)c(OCc3ccccc3)co2)cc1` (stereo unspecified), the IC50 was 16.2 µM with HL-60 (setting [2]), 16.2 µM in the experiment on HL-60 (setting [3]), 28.6 µM with MCF7 (setting [4]) and 88.2 µM in experiment [1] (setting [5]).
On to `Cc1ccc(N(C(=O)c2ccccc2Cl)C(C(=O)NC2CCCCC2)c2cc(=O)c(OCc3ccccc3)co2)cc1` (stereo unspecified), for which the IC50 in the experiment with HL-60 (setting [2]) is 12.1 µM; in the experiment on HL-60 (setting [3]) it was 12 µM; in the experiment on MCF7 (setting [4]) it was 56.3 µM; in experiment [1] (setting [5]) it was 63 µM.
Regarding `COc1cccc2c1C(=O)c1c(O)c3c(c(O)c1C2=O)C[C@@](O)(C(=O)CO)C[C@@H]3O[C@H]1C[C@H](N)[C@H](O)[C@H](C)O1` [DOXORUBICIN], the IC50 in the experiment with HL-60 (setting [2]) was 0.01 µM.
Take `COc1ccc(N(C(=O)c2ccccc2Cl)C(C(=O)NC(C)(C)C)c2cc(=O)cc(-c3ccccc3)o2)cc1` (stereo unspecified): the IC50 was 13.8 µM in the experiment on HL-60 (setting [2]), 13.8 µM in the experiment on HL-60 (setting [3]), 9.1 µM in the experiment with MCF7 (setting [4]) and 16.1 µM in experiment [1] (setting [5]).
Take `Cc1ccc(N(C(=O)c2ccccc2)C(C(=O)NC2CCCCC2)c2cc(=O)c(OCc3ccccc3)co2)cc1` (stereo unspecified): the IC50 in the experiment on HL-60 (setting [2]) was 11.3 µM; with HL-60 (setting [3]) it was 11.2 µM; in the experiment with MCF7 (setting [4]) it was 11.2 µM; in experiment [1] (setting [5]), 20.2 µM.
Consider `Cc1ccc(N(C(=O)c2ccccc2Cl)C(C(=O)NC(C)(C)C)c2cc(=O)c(OCc3ccccc3)co2)cc1` (stereo unspecified), for which the IC50 in the experiment with HL-60 (setting [2]) was 42 µM; in the experiment with HL-60 (setting [3]), 41.7 µM; in the experiment with MCF7 (setting [4]), 53.8 µM; in experiment [1] (setting [5]) it was 88.3 µM.
The corresponding values for `COc1ccc(N(C(=O)c2ccccc2Cl)C(C(=O)NC(C)(C)C)c2cc(=O)c(OCc3ccccc3)co2)cc1` (stereo unspecified) are 52.9 µM, 52.5 µM, 47.2 µM and 77.3 µM.
Regarding `COc1ccc(N(C(=O)c2ccccc2Cl)C(C(=O)NC2CCCCC2)c2cc(=O)cc(-c3ccccc3)o2)cc1` (stereo unspecified), the IC50 entry (in the experiment on HL-60 (hl-60); with MCF7 (mcf7); in experiment [1] (ls180)) was “Not Active” throughout.
